Measured values from different studies.
Each line is one published result; the experiments were not run side by side. In brackets after ≈: the same amount, converted by molar mass.

With `CNC(=S)NN=Cc1ccc(O)c(OC)c1` the IC50 was 200 µM (Leishmania tropica; parasite growth, MTT; 72 h, promastigote).
The EC50 of `CCOC(=O)C1=C(CN2CCN(Cc3ccc(B4OC(C)(C)C(C)(C)O4)cc3)CC2)NC(c2nccs2)=NC1c1ccc(F)cc1Br` (stereo not drawn) is reported as 1.2 µM (Hepatitis B virus; viral replication, inhibitor, qPCR; HepDES19; 72 h).
The EC50 of `Cc1nc(NC(=O)N2CCC[C@H]2C(N)=O)sc1-c1ccnc(C(C)(C)C(F)(F)F)c1` is reported as 8.5 µM (MFM-223; cell growth or viability, ATP luminescence; 5 days).
`C[C@H]1CNCCCN1c1nccc(-c2noc([C@@]3(C)CCCc4sc(N)c(C#N)c43)n2)n1` gave an EC50 of 0.959 µM (BaF3; cell growth or viability; 72 h).
`COc1ccc(C=NNC(=S)Nc2cccnc2)cc1` gave an IC50 of 350 µM (Leishmania tropica; parasite growth; J774.A1; 72 h, intracellular, amastigote).
`CCOC(=O)C1=C(CN2CCC(C(=O)Nc3cccc(B(O)O)c3)C2)NC(c2nccs2)=NC1c1ccc(F)cc1Br` (stereo not drawn) has an EC50 of 0.9 µM (Hepatitis B virus; viral replication, inhibitor, qPCR; HepDES19; 72 h).
`O=C1C(=Nc2ccccc2Br)c2ccccc2N1Cc1ccccc1` gave an IC50 of 66.2 µM (L02; cell growth or viability, MTT; 48 h).
`Nc1nn2c(-c3ccc(Cl)cc3Cl)cc(-c3ccc(OCc4ccccc4)cc3)nc2c1N=Nc1ccc(F)cc1` has an MFC of 62.5 µg/mL (≈ 107 µM) (Saccharomyces cerevisiae; microbial killing, broth dilution; ATCC9763).
For `O=C1C(=Nc2ccccc2I)c2ccccc2N1Cc1ccc(Br)cc1`, the IC50 was 35.2 µM (L02; cell growth or viability, MTT; 48 h).
`C[C@H](Nc1ccc2c(c1)OCCn1cc(N3C(=O)OC[C@H]3C(F)F)nc1-2)C(N)=O` has an EC50 of 1.26 µM (CAL-51; cell growth or viability, ATP luminescence; 5 days).
With `Cc1cccc(N=C2C(=O)Nc3ccccc32)c1` the IC50 was greater than 100 µM (L02; cell growth or viability, MTT; 48 h).
`CCOC(=O)C1=C(CN2CCC[C@@H]2C(=O)Nc2cccc(B(O)O)c2)NC(c2nccs2)=N[C@H]1c1ccc(F)cc1Br` has an EC50 of 0.12 µM (Hepatitis B virus; viral replication, inhibitor, qPCR; HepDES19; 72 h).
With `Cc1ccc(CN2C(=O)C(=Nc3cccc(Cl)c3)c3ccccc32)cc1` the IC50 was 4.76 µM (L02; cell growth or viability, MTT; 48 h).
`CNC(=S)NN=Cc1ccc([N+](=O)[O-])cc1` has an IC50 of 258 µM (Leishmania tropica; parasite growth; J774.A1; 72 h, intracellular, amastigote).
With `O=C1C(=Nc2ccccc2I)c2ccccc2N1Cc1ccc([N+](=O)[O-])cc1` the IC50 was 56.3 µM (L02; cell growth or viability, MTT; 48 h).
The EC50 of `CCOC(=O)C1=C(CN2CCC[C@@H]2C(=O)Nc2ccc(B(O)O)cc2)NC(c2nccs2)=N[C@H]1c1ccc(F)cc1Br` is reported as 0.07 µM (Hepatitis B virus; viral replication, inhibitor, qPCR; HepDES19; 72 h).
The IC50 of `CC(C)c1cccc(C(C)C)c1N=C1C(=O)N(Cc2ccc(Br)cc2)c2ccccc21` is reported as greater than 100 µM (L02; cell growth or viability, MTT; 48 h).
For `C[C@H]1CNCCCN1c1nccc(-c2noc3c2CCC[C@@]32CCCc3sc(N)c(C#N)c32)n1`, the EC50 was 0.188 µM (BaF3; cell growth or viability; 72 h).
